Consider ten compounds from ChEMBL document CHEMBL1143649, “New clerodane diterpenoids from Laetia procera (Poepp.) Eichler (Flacourtiaceae), with antiplasmodial and antileishmanial activities” (Bioorg Med Chem Lett, 2005).

For series [1], the system named is MCF7. As to the kind of experiment: Cytotoxic activity against human MCF-7 cells. The class given is cell-based.
In series [2] the test system is Leishmania amazonensis. As to the kind of experiment: Antileishmanial activity against leishmania amazonensis axenic amastigotes stage. Type of series: functional.
Series [3] deals with Plasmodium falciparum. As to the kind of experiment: Antiplasmodial activity for Plasmodium falciparum FcB1. The class given is functional. A digest of the protocol:
(§1)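 Tested against P. falciparum strains FcB1 and F32, with chloroquine as the positive control. Values are means ± SD from independent experiments.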

Series [4] relates to Plasmodium falciparum. Description: Antiplasmodial activity for Plasmodium falciparum F32. Type of series: functional. The essentials:
as §1

Series [5] has as its system MCF7. As to the kind of experiment: Ratio of cytotoxic activity against human MCF-7 cells to that of antiplasmodial activity against Plasmodium falciparum FcB1. The class given is functional. The essentials:
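Cytotoxic activity on the MCF7 human tumour line divided by antiplasmodial activity on P. falciparum FcB1.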

For series [6], the system named is Leishmania amazonensis. Description: Antileishmanial activity against leishmania amazonensis promastigotes stage. The class given is functional.

Regarding `C=C/C(C)=C/C[C@]1(C)[C@H](C)C[C@H](OC)[C@@]2(C=O)C(C=O)=C[C@H](OC(=O)C(C)CC)C[C@@H]12` (some centres not stated), the Activity in series [1] came out at 9.6 µM; in series [2], 30.3 µM; in series [3], 3.79 µM; in series [4], 6.04 µM; in series [6], 50.9 µM. Also, the Ratio in series [5] is listed as 2.7.
`C=C/C(C)=C/C[C@]1(C)[C@H](C)C[C@H](OC(=O)c2ccccc2)[C@@]23C(=C[C@H](OC(=O)C(C)CC)C[C@@H]12)C(OC(C)=O)OC3OC(C)=O` (some centres not stated): the Activity in series [1] was 27.3 µM; in series [2] it was more than 200 µM; in series [3], 5.35 µM; in series [4], 4.66 µM; in series [6], more than 200 µM. Moreover, in series [5], the Ratio is 4.6.
In turn, `COc1cccc2c1C(=O)c1c(O)c3c(c(O)c1C2=O)C[C@@](O)(C(=O)CO)C[C@@H]3O[C@H]1C[C@H](N)[C@H](O)[C@H](C)O1` [DOXORUBICIN] came in with an Activity in series [1] of 0.4 µM.
For `C=C/C(C)=C/C[C@]1(C)[C@H](C)C[C@H](OC(=O)c2ccccc2)[C@@]23C(=C[C@H](OC(=O)C(C)C)C[C@@H]12)C(OC(C)=O)OC3OC(C)=O` (some centres not stated), the Activity in series [1] was 17.8 µM; in series [2], more than 200 µM; in series [3], 6.08 µM; in series [4] it was 4.44 µM; in series [6], more than 200 µM. Moreover, the Ratio in series [5] is listed as 3.1.
For the compound `C[C@@H]1[C@H](O)[C@@H](C)/C=C/C=C/C=C/C=C/C=C/C=C/C=C/[C@H](O[C@@H]2O[C@H](C)[C@@H](O)[C@H](N)[C@@H]2O)C[C@@H]2O[C@](O)(C[C@@H](O)C[C@@H](O)[C@H](O)CC[C@@H](O)C[C@@H](O)CC(=O)O[C@H]1C)C[C@H](O)[C@H]2C(=O)O` [AMPHOTERICIN B], the Activity in series [2] and in series [6] was 0.3 µM throughout.
Consider `CCN(CC)CCCC(C)Nc1ccnc2cc(Cl)ccc12` (configuration not stated) [CHLOROQUINE], for which the Activity was determined as 0.145 µM in series [3] and 0.06 µM in series [4].
Consider `C=C/C(C)=C/C[C@]1(C)[C@H](C)C[C@H](OC)[C@@]23C(=C[C@H](OC(=O)C(C)CC)C[C@@H]12)C(OC(C)=O)OC3OC(C)=O` (some centres not stated), for which the Activity in series [1] is 4.38 µM; in series [2], 47.4 µM; in series [3], 0.66 µM; in series [4], 0.58 µM; in series [6], 10.9 µM. In addition, the Ratio in series [5] is listed as 6.8.
For the compound `CCCCCCCC/C=C\CCCCCC[C@@H]1C(=O)O[C@@H](C)[C@H]1O`, the Activity came to 65.9 µM in series [1]; 129 µM in series [2]; 27.5 µM in series [3]; 57.6 µM in series [4]; 111 µM in series [6]. In addition, the Ratio in series [5] worked out at 2.1.
On to `C=C/C(C)=C/C[C@]1(C)[C@H](C)C[C@H](O)[C@@]23C(=C[C@@H](OC(=O)C(C)CC)C[C@@H]12)C(OC(C)=O)OC3OC(C)=O` (some centres not stated), for which the Activity in series [1] came to 0.85 µM; in series [2], 10.5 µM; in series [3] it was 0.59 µM; in series [4], 0.57 µM; in series [6] it was 11 µM. In series [5], the Ratio was 1.3.
Take `C=C/C(C)=C/C[C@]1(C)[C@H](C)C[C@H](O)[C@@]23C(=C[C@H](OC(=O)C(C)CC)C[C@@H]12)C(OC(C)=O)OC3OC(C)=O` (some centres not stated): the Activity is 1.54 µM in series [1]; 5.98 µM in series [2]; 0.54 µM in series [3]; 0.62 µM in series [4]; 11.1 µM in series [6]. Further, the Ratio in series [5] worked out at 2.2.
